PMC3172994 (Biochemistry, 2011)
Values joined by “and” are separate entries in the source; they are usually repeats but may differ in a detail not shown here. Equal entries are not always repeated. Where two headings read alike, the source gives them in different places.

Columns and labels:
[1] = target: T1, human α-thrombin (Homo sapiens, UniProt P00734); assay: PABA fluorescence titration of SOS binding to human thrombin; conditions: for ΔG° / ΔFMAX / Kd: pH 7.4, 25 °C; for ΔFMAX: PABA fluorescence λEM 370 nm; for Kd: read-out: KD,OBS
[2] = target: HT cleavage of human fibrinogen (Homo sapiens, UniProt P00734); assay: Turbidimetric assay of thrombin cleavage of fibrinogen; assay type: biochemical; conditions: 0.7 - 1.8 mM SOS, turbidity at 600 nm
[3] = target: T1, human α-thrombin; assay type: biochemical
In short: (§1)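 Purified α-thrombin with the test compound in 20 mM phosphate or Tris, pH 7.4, 150 mM NaCl, 0.1 mM EDTA or CaCl₂, 0.1% PEG 8000. Cuvette format: 5 nM enzyme, 50 μM Spectrozyme TH, room temperature. Plate format: 12.5 nM enzyme, 10 min preincubation at 25 °C. Initial A405 rate taken as activity relative to a no-compound control. A logistic fit gave IC50, Hill slope and maximal inhibition (from Y0, YM).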

[4] = test system: thrombin; conditions: cited from earlier work
[5] = target: BT (bovine thrombin) (Bos taurus, UniProt P00735); assay type: biochemical; conditions: not shown
In short: as §1

[6] = target: thrombin; conditions: cited from earlier work; remark: listed apart in the source
[7] = pH 7.4, I = 0.15, 25 °C, Spectrozyme TH

**Q.** For `O=S(=O)(O)OC[C@H]1O[C@@](COS(=O)(=O)O)(O[C@H]2O[C@H](COS(=O)(=O)O)[C@@H](OS(=O)(=O)O)[C@H](OS(=O)(=O)O)[C@H]2OS(=O)(=O)O)[C@@H](OS(=O)(=O)O)[C@@H]1OS(=O)(=O)O` [SOS, Sucrose octasulfate], which “contribution due to non-ionic forces” value [1] is on record?
**A.** 2.4 kcal/mol

**Q.** What about the “maximal decrease in fluorescence at 370 nm” value ([1]; 20 mM sodium phosphate, pH 7.4, 50 mM NaCl) of the same compound?
**A.** approximately 5%

**Q.** What about the “ΔG°” value ([1]; 50 mM NaCl) of the same compound?
**A.** 7.9 ± 0.1 kcal/mol

**Q.** And the ΔFMAX ([1]; 50 mM NaCl)?
**A.** −4.8±0.1%

**Q.** And the “ΔG°” value ([1]; 150 mM NaCl)?
**A.** 6.4 ± 0.2 kcal/mol

**Q.** And the ΔFMAX ([1]; 150 mM NaCl)?
**A.** −6.4±0.3%

**Q.** What about the “ΔG°” value ([1]; 250 mM NaCl) of the same compound?
**A.** 5.2 ± 0.2 kcal/mol

**Q.** What about the ΔFMAX ([1]; 250 mM NaCl) of the same compound?
**A.** −9.2±0.6%

**Q.** What about the “non-ionic contribution relative to heparin - HT complex” value ([1]; SOS - HT vs heparin - HT) of the same compound?
**A.** approximately 12.5 fold

**Q.** What about the “slope of logKD,OBS vs log[Na+]” value ([1]; pH 7.4) of the same compound?
**A.** 3.8 ± 0.5

**Q.** And the “contribution of non-ionic forces, share of total binding energy” value ([1]; pH 7.4, I 0.15)?
**A.** approximately 35%

**Q.** What about the ionic binding energy ([1]; pH 7.4, I = 0.15, 25 °C) of the same compound?
**A.** 4.5 kcal/mol

**Q.** And the Kd ([1]; 50 mM NaCl, I = 0.085)?
**A.** ~1.4 µM and 1.4 µM

**Q.** What about the Kd ([1]; 150 mM NaCl) of the same compound?
**A.** 22 ± 4 µM

**Q.** And the Kd ([1]; 250 mM NaCl)?
**A.** 149 ± 25 µM

**Q.** And the “effect on fibrinogen cleavage profile” value [2]?
**A.** gradual increase in the lag time of cleavage

**Q.** And the “maximal inhibition of Spectrozyme TH hydrolysis” value ([3]; HT, from Y0 and YM of equation 3)?
**A.** 13.5 ± 0.2%

**Q.** What about the Hill slope [3, 7] of the same compound?
**A.** 1.5 ± 0.5

**Q.** What about the IC50 [3, 7] of the same compound?
**A.** 4.5 ± 1.1 µM

**Q.** And the “inhibition of thrombin hydrolysis of CBS31.39” value [4]?
**A.** ≤ 10%

**Q.** What about the “maximal inhibition of Spectrozyme TH hydrolysis” value [5] of the same compound?
**A.** 20 ± 2.0%

**Q.** With `N=C(N)c1ccc(N)cc1` [PABA, p-aminobenzamidine] as the compound, how does the Kd [6] read?
**A.** 60 to 80 µM
